Measured values taken from ChEMBL document CHEMBL4033733, “Enterovirus inhibitory activity of C-8-tert-butyl substituted 4-aryl-6,7,8,9-tetrahydrobenzo[4,5]thieno[3,2-e][1,2,4]triazolo[4,3-a]pyrimidin-5(4H)-ones” (Bioorg Med Chem Lett, 2017).

Experiments:
[1] = Selectivity index, ratio of CC50 for human HeLa cells to EC50 for human poliovirus 3 infected in human HeLa cells; assay type: toxicity, cell-based; details: read-out: Ratio CC50/EC50
In short: (§1)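 Cytopathic-effect reduction assay in HeLa cells infected with coxsackievirus B1, B3 or poliovirus 3, with pleconaril as reference. EC50 is the concentration that improves viability of infected HeLa cells by 50%. CC50 is the concentration that reduces viability of uninfected HeLa cells by 50%. SI is CC50/EC50.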

Coxsackievirus B1 = test: Antiviral activity against human coxsackievirus B1 infected in human HeLa cells assessed as reduction in virus-induced cytopathicity incubated for 3 days by MTT assay; assay type: functional, cell-based; details: Enterovirus B, 72 h
In short: (§2)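 HeLa cells infected with enterovirus (coxsackievirus B1 or B3); protection from virus-induced cytopathic effect measured. EC50 is the concentration restoring 50% viability of the infected cells. Pleconaril served as reference.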

Liver [2] = test: Stability in rat liver microsomes assessed as compound remaining by mass spectrometry; assay type: ADME, microsome
In short: (§3)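 Phase I metabolic stability in human or rat liver microsomes, with buspirone as reference. Parent compound remaining was quantified by quantitative mass spectrometry and expressed as a percentage.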

[3] = Cytotoxicity in human H1HeLa cells assessed as reduction in cell viability incubated for 3 days by MTT assay; assay type: cell-based, H1-HeLa
In short: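 Uninfected H1 HeLa cells; CC50 is the concentration lowering cell viability by 50%.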

[4] = Antiviral activity against human rhinovirus 71 infected in human H1HeLa cells assessed as reduction in virus-induced cytopathicity incubated for 3 days by MTT assay; assay type: functional, cell-based, Human rhinovirus A71; details: Rhinovirus A, H1-HeLa, 72 h
In short: (§4)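 H1 HeLa cells infected with rhinovirus (14, 21 or 71); EC50 is the concentration restoring 50% viability of the infected cells. Pleconaril served as reference.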

Liver [5] = test: Stability in human liver microsomes assessed as compound remaining by mass spectrometry; assay type: ADME, microsome; in short: as §3
[6] = Cytotoxicity in human HeLa cells assessed as reduction in cell viability incubated for 3 days by MTT assay; assay type: cell-based
In short: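 Uninfected HeLa cells; CC50 is the concentration lowering cell viability by 50%.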

rhinovirus A21 = test: Antiviral activity against human rhinovirus 21 infected in human H1HeLa cells assessed as reduction in virus-induced cytopathicity incubated for 3 days by MTT assay; assay type: functional, cell-based; details: Rhinovirus A, H1-HeLa, 72 h; in short: as §4
Coxsackievirus B3 = test: Antiviral activity against human coxsackievirus B3 infected in human HeLa cells assessed as reduction in virus-induced cytopathicity incubated for 3 days by MTT assay; assay type: functional, cell-based; details: Enterovirus B, 72 h; in short: as §2
Poliovirus 3 = test: Antiviral activity against human poliovirus 3 infected in human HeLa cells assessed as reduction in virus-induced cytopathicity incubated for 3 days by MTT assay; assay type: functional, cell-based; details: Enterovirus C, 72 h; in short: as §1
[7] = Selectivity index, ratio of CC50 for human HeLa cells to EC50 for human coxsackievirus B3 infected in human HeLa cells; assay type: toxicity, cell-based; details: read-out: Ratio CC50/EC50; in short: as §1
[8] = Selectivity index, ratio of CC50 for human HeLa cells to EC50 for human coxsackievirus B1 infected in human HeLa cells; assay type: toxicity, cell-based; details: read-out: Ratio CC50/EC50; in short: as §1
rhinovirus B14 = test: Antiviral activity against human rhinovirus 14 infected in human H1HeLa cells assessed as reduction in virus-induced cytopathicity incubated for 3 days by MTT assay; assay type: functional, cell-based; details: Rhinovirus B, H1-HeLa, 72 h; in short: as §4

SMILES | selectivity ratio [1] | EC50 (Coxsackievirus B1) [µM] | Stability (Liver [2]) [%] | CC50 at 72 h [3] [µM] | EC50 [4] [µM] | Stability (Liver [5]) [%] | CC50 at 72 h [6] [µM] | EC50 (rhinovirus A21) [µM] | EC50 (Coxsackievirus B3) [µM] | EC50 (Poliovirus 3) [µM] | selectivity ratio [7] | selectivity ratio [8] | EC50 (rhinovirus B14) [µM]
CC(C)(C)C1CCc2c(sc3c2c(=O)n(-c2ccccc2)c2nncn32)C1 (stereo unspecified) | > 51.2 | 8.85 | 51.5 | 9.6 | 1.6 | 63.2 | > 100 | 2.5 | 8.65 | 1.95 | > 11.5 | > 11.2 | 1.7
CC(C)(C)C1CCc2c(sc3c2c(=O)n(-c2cccc(Cl)c2)c2nncn32)C1 (stereo unspecified) |  | 17.8 |  | 15 | 3.8 |  | 38.3 | > 15 | > 38.3 | 9.63 |  |  | 2.1
CC(C)(C)C1CCc2c(sc3c2c(=O)n(-c2ccc(Br)cc2)c2nncn32)C1 (stereo unspecified) |  | > 30.5 |  | 11 | 2.3 |  | 30.5 | > 11 | > 30.5 | 12.6 |  |  | 2
CC1(C)CCc2c(sc3c2c(=O)n(-c2ccccc2)c2nncn32)C1 |  | > 54.8 |  | 76.5 | > 76.5 |  | 54.8 | > 76.5 | > 54.8 | > 54.8 |  |  | > 76.5
Cc1nnc2n(-c3ccccc3)c(=O)c3c4c(sc3n12)CC(C(C)(C)C)CC4 (stereo unspecified) |  | > 45.1 |  | 35.9 | 4.6 |  | 45.1 | > 35.9 | > 45.1 | > 45.1 |  |  | 4.3
CC(C)(C)C1CCc2c(sc3c2c(=O)n(-c2ccccc2)c2nnc(S)n32)C1 (stereo unspecified) |  | > 45.1 |  | 40.1 | 9.1 |  | 45.1 | 19.4 | > 45.1 | > 45.1 |  |  | 10.1
CC(C)(C)C1CCc2c(sc3c2c(=O)n(-c2ccc(C(F)(F)F)cc2)c2nncn32)C1 (stereo unspecified) |  | > 35.5 |  | 31.4 | > 31.4 |  | 35.5 | > 31.4 | > 35.5 | > 35.5 |  |  | > 31.4
Cc1ccccc1-n1c(=O)c2c3c(sc2n2cnnc12)CC(C(C)(C)C)CC3 (stereo unspecified) |  | 9.83 |  | 35.4 | 10.1 |  | 39.1 | > 35.4 | 9.22 | 3.44 |  |  | 8.8
CC1CCCc2sc3c(c21)c(=O)n(-c1ccccc1)c1nncn31 (stereo unspecified) |  | > 100 |  | > 100 | > 100 |  | > 100 | > 100 | > 100 | > 100 |  |  | > 100
CC(C)(C)C1CCc2c(sc3c2c(=O)n(-c2ccccc2)c2nnc(-c4ccccc4)n32)C1 (stereo unspecified) |  | > 31.9 |  | 8.7 | > 8.7 |  | 31.9 | > 8.7 | > 31.9 | > 31.9 |  |  | > 8.7
CC(C)(C)C1CCc2c(sc3c2c(=O)n(-c2ccccc2Cl)c2nncn32)C1 (stereo unspecified) |  | 19.5 |  | 20.7 | 3.9 |  | 26.3 | 14.7 | 16.2 | 1.84 |  |  | 2.5
CC(C)(C)C1CCc2c(sc3c2c(=O)n(-c2cccc(Br)c2)c2nncn32)C1 (stereo unspecified) |  | 15.6 |  | 26.3 | 15.9 |  | 32.9 | 20 | > 32.9 | 13.2 |  |  | 3.5
CCCC1CCc2c(sc3c2c(=O)n(-c2ccccc2)c2nncn32)C1 (stereo unspecified) |  | > 41 |  | 31.7 | 14 |  | 41 | > 31.7 | > 41 | 20 |  |  | 18.1
Cc1ccc(-c2ccc(-n3c(=O)c4c5c(sc4n4cnnc34)CC(C(C)(C)C)CC5)cc2)cc1 (stereo unspecified) |  | 55.4 |  | 16.9 | > 16.9 |  | > 100 | > 16.9 | 46.8 | 47 |  |  | > 16.9
CC(C)(C)C1CCc2c(sc3c2c(=O)n(-c2ccc(Cl)cc2)c2nncn32)C1 (stereo unspecified) |  | > 36.5 |  | 18.8 | 3.8 |  | 36.5 | > 18.8 | > 36.5 | 8.35 |  |  | 3.7
O=c1c2c3c(sc2n2cnnc2n1-c1ccccc1)CCCC3 |  | > 100 |  | > 100 | > 100 |  | > 100 | > 100 | > 100 | > 100 |  |  | > 100
COc1ccc(-n2c(=O)c3c4c(sc3n3cnnc23)CC(C(C)(C)C)CC4)cc1 (stereo unspecified) |  | > 39.1 |  | 21.9 | 1.8 |  | 39.1 | 2.6 | > 39.1 | 3.63 |  |  | 1.9
O=c1c2c3c(sc2n2cnnc2n1-c1ccccc1)CC(c1ccccc1)CC3 (stereo unspecified) |  | > 27.5 |  | 27.6 | > 27.6 |  | 27.5 | > 27.6 | > 27.5 | > 27.5 |  |  | 19.4
CC1CCc2c(sc3c2c(=O)n(-c2ccccc2)c2nncn32)C1 (stereo unspecified) |  | > 79 |  | 69 | > 69 |  | 79 | > 69 | > 79 | > 79 |  |  | 16.4
CC(C)(C)C1CCc2c(sc3c2c(=O)n(-c2ccccc2)c2nnc(N)n32)C1 (stereo unspecified) |  | > 45.9 |  | 35.4 | 12.8 |  | 45.9 | > 35.4 | > 45.9 | > 45.9 |  |  | 8.2
Cc1ccc(-n2c(=O)c3c4c(sc3n3cnnc23)CC(C(C)(C)C)CC4)cc1 (stereo unspecified) |  | 14.3 |  | 11.1 | 1.8 |  | 32.8 | 2.4 | 12.9 | 1.94 |  |  | 1.8
CC1(C)Cc2c(sc3c2c(=O)n(-c2ccccc2)c2nncn32)C(C)(C)C1 |  | > 9.09 |  | 9.6 | > 9.6 |  | 9.09 | > 9.6 | > 9.09 | > 9.09 |  |  | > 9.6
O=C1CC2(CCCC2)CC(=O)N1CCCCN1CCN(c2ncccn2)CC1 [BUSPIRONE] |  |  | 0.119 |  |  | 3.52 |  |  |  |  |  |  | 
Cc1cc(CCCOc2c(C)cc(-c3noc(C(F)(F)F)n3)cc2C)on1 [PLECONARIL] |  | 0.13 |  | 53.5 | 0.013 |  | 42.8 | 0.083 | > 42.8 | 0.51 |  |  | 0.31
